pIC50: −log10 of the molar value. Calls of active or inactive are those of the source. No cut-off for these calls is given here. Non-standard residues stand in square brackets, D forms with d. Residues, ends and D or L forms follow the SMILES beside them. Chg = N[C@H](C(=O)O)C1CCCCC1
How the values were obtained:
[1] = In vivo inhibition of myostatin in C57BL/6J mouse assessed as increase in weight of tibialis anterior muscles at 0.75 mM, IM administered for 28 days relative to control; type: functional; set-up: scale not given: the % may be the effect or the level left; conditions: time 28 day
Procedure, shortened: (§1)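 Wild-type male C57BL/6J mice, 8 weeks old. Single intramuscular injection at day 0: peptide (30 nmol; 0.75 mM in saline, 40 μL) into left tibialis anterior, saline (40 μL) into right TA. TA muscles collected and weighed at day 28, weight normalized to body weight. Increase expressed relative to saline-injected TA (=100%). Mean ± SD, N = 4–5 mice.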

[2] = Inhibition of activin A (unknown origin) expressed in HEK293 cells transfected with Smad2/3 responsive reporter plasmid incubated for 4 hrs by dual luciferase reporter gene assay; conditions: Homo sapiens, HEK293, 4 h
[3] = target: Transforming growth factor beta-1 proprotein (Homo sapiens, UniProt P01137); assay: Inhibition of TGF beta 1 (unknown origin) expressed in HEK293 cells transfected with Smad2/3 responsive reporter plasmid incubated for 4 hrs by dual luciferase reporter gene assay; type: cell-based
Procedure, shortened: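 HEK293 cells co-transfected with Smad-responsive firefly luciferase reporter (pGL4.48[luc2P/SBE/Hygro]) and Renilla control (pGL4.74[hRluc/TK]). Cells starved 8 h in serum-free DMEM, then exposed 4 h to TGF-β1 at 2.5 ng/mL (0.1 nM) with or without peptide (0.025–18 or 0.074–54 μM). SB431542 at 5 μM as positive control. Triplicate means ± SD. IC50 from sigmoidal curve fitting.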

Mus musculus = assay: In vivo inhibition of myostatin in C57BL/6J mouse assessed as increase in weight of tibialis anterior muscles normalized with body weight at 0.75 mM, IM administered for 28 days; type: functional; conditions: time 28.0 day; procedure, shortened: as §1
[4] = target: T1, Growth/differentiation factor 8 (Homo sapiens, UniProt O14793); assay: Inhibition of myostatin (unknown origin) expressed in HEK293 cells transfected with Smad2/3 responsive reporter plasmid incubated for 4 hrs by dual luciferase reporter gene based assay; type: cell-based
T1 sequence (O14793 whole entry): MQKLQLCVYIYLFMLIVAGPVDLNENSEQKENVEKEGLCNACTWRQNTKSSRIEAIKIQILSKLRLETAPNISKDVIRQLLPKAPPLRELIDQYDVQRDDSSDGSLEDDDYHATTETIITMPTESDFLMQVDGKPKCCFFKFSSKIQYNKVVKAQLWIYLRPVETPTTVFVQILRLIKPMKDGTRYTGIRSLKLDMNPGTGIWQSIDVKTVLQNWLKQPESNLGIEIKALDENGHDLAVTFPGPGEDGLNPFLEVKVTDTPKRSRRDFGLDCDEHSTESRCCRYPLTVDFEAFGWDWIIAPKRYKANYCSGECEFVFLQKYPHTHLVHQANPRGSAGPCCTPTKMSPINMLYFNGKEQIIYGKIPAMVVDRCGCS

[5] = Inhibition of GDF-11 (unknown origin) expressed in HEK293 cells transfected with Smad2/3 responsive reporter plasmid incubated for 4 hrs by dual luciferase reporter gene based assay; conditions: Homo sapiens, HEK293, 4 h

Transforming growth factor beta-1 proprotein, sequence (P01137 279-390 limits assumed): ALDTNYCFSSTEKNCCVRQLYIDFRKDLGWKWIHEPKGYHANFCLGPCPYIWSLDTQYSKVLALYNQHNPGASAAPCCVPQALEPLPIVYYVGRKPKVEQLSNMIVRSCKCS

With `CC[C@@H](C)[C@@H](NC(=O)[C@@H](CCCNC(=N)N)NC(=O)[C@@H](Cc1c[nH]c2ccccc12)NC(=O)[C@H](NC(=O)[C@@H](CCCCN)NC(=O)[C@H](NC(=O)[C@@H](CCCNC(=N)N)NC(=O)[C@H](NC(=O)[C@@H](Cc1c[nH]c2ccccc12)NC(=O)[C@@H](CCCNC(=N)N)NC(=O)[C@@H](CCCCN)NC(=O)[C@H](NC(=O)[C@@H](CCCNC(=N)N)NC(=O)[C@H](N)CC(C)C)C1CCCCC1)[C@H](C)CC)C1CCCCC1)[C@H](C)CC)C(=O)N[C@H](Cc1ccc(O)cc1)C(=O)N[C@H](Cc1c[nH]c2ccccc12)C(N)=O` the Activity [1] was 133%, the pIC50 [2] was 6.05 and the pIC50 [3] was 5.80. For the same compound, the Activity (Mus musculus) was “Active”, the pIC50 [4] was 6.72 and the pIC50 [5] was 6.20.

`CC[C@H](C)[C@H](NC(=O)[C@H](CCC(N)=O)NC(=O)[C@@H](NC(=O)[C@H](CCCCN)NC(=O)[C@@H](NC(=O)[C@@H](Cc1c[nH]c2ccccc12)NC(=O)[C@H](CCCNC(=N)N)NC(=O)[C@@H](NC(=O)[C@H](Cc1ccc(O)cc1)NC(=O)[C@@H](N)Cc1c[nH]c2ccccc12)[C@@H](C)CC)[C@@H](C)CC)C1CCCCC1)C(=O)N[C@@H](Cc1c[nH]c2ccccc12)C(=O)N[C@@H](CO)C(=O)N[C@@H](CCCCN)C(=O)N[C@H](C(=O)N[C@@H](CCCNC(=N)N)C(=O)N[C@@H](CC(C)C)C(N)=O)C1CCCCC1` (H-WYIR[dW]IK[Chg]QIWSK[Chg]RL-NH2) gave an Activity [1] of 109%, a pIC50 [2] of 5.85 and a pIC50 [3] of 5.17. For the same compound, the Activity (Mus musculus) was “Active”, the pIC50 [4] was 6.59 and the pIC50 [5] was 5.85.
